Source: ChEMBL document CHEMBL2311288, “Discovery of liver-targeted inhibitors of stearoyl-CoA desaturase (SCD1)” (Bioorg Med Chem Lett, 2013)

Tests used:
[1] = target: T1, Acyl-CoA desaturase 1 (Rattus norvegicus, UniProt P07308); test: Inhibition of rat SCD1 by rat microsomal assay
T1 sequence (P07308 whole entry): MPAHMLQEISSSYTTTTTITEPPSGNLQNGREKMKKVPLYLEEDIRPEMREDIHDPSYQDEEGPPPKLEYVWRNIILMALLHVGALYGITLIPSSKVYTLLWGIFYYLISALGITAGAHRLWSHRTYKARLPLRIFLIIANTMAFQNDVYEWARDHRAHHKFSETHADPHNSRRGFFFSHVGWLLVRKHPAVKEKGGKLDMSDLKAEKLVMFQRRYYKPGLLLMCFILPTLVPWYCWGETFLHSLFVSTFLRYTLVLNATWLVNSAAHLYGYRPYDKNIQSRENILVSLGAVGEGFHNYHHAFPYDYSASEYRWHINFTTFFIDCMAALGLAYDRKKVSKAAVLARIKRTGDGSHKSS
In short: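 Microsomal desaturase activity was measured in 100 mM Tris HCl pH 7.3 with 2 mM NADH and [9,10-3H]stearoyl-CoA for 15 min at room temperature. The reaction was stopped on ice with trichloroacetic acid, then passed through activated charcoal, and tritium in the filtrate was counted. Compounds were tested in 2% DMSO final. Percent inhibition = (total−sample)/(total−blank)×100, with the blank set by 10⁻⁴ M of a standard inhibitor.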

[2] = tested on: Rattus norvegicus; test: AUC in rat at 10 mg/kg; format: ADME, organism-based, Plasma; parameters: dose 10 mg/kg; details: in vivo
In short: (§1)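 Rats were given a single 10 mg/kg dose. Plasma exposure (AUC, Cmax) was determined, and drug concentrations in plasma, brain and liver were measured at 6 h post-dose. The liver/plasma ratio was taken from the 6 h levels.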

[3] = Drug level in liver in rat at 10 mg/kg measured after 6 hrs; format: ADME, organism-based; parameters: dose 10 mg/kg; details: read-out: Drug uptake; in short: as §1
[4] = Cmax in rat at 10 mg/kg; format: ADME, organism-based; parameters: dose 10 mg/kg; details: in vivo; in short: as §1
[5] = tested on: Mus musculus; test: Toxicity in CD-1 mouse assessed as lacrimation up to 300 mg/kg, po; format: organism-based; parameters: dose 300 mg/kg, route oral; details: in vivo
[6] = tested on: Mus musculus; test: Toxicity in CD-1 mouse assessed as ocular opacity up to 300 mg/kg, po; format: organism-based, Eye; parameters: dose 300 mg/kg, route oral; details: in vivo
[7] = Plasma concentration in AKR/J mouse at 30 mg/kg measured after 4 hrs; format: ADME, organism-based; parameters: dose 30 mg/kg
In short: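 Male AKR/J mice, 7 weeks old (n = 10/group) and fed a 10% kcal low-fat diet, were given oral doses of 1, 3, 10 or 30 mg/kg. Plasma was collected 4 h after dosing, and drug concentration in that plasma was measured.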

[8] = tested on: Mus musculus; test: Toxicity in CD-1 mouse assessed as atrophy of the harderian and meibomian glands up to 300 mg/kg, po; format: organism-based; parameters: dose 300 mg/kg, route oral; details: in vivo
[9] = tested on: Mus musculus; test: Toxicity in CD-1 mouse assessed as alopecia up to 300 mg/kg, po; format: organism-based; parameters: dose 300 mg/kg, route oral; details: in vivo
[10] = tested on: Mus musculus; test: Toxicity in CD-1 mouse assessed as skin atrophy of sebaceous gland up to 300 mg/kg, po; format: organism-based; parameters: dose 300 mg/kg, route oral; details: in vivo
[11] = tested on: Mus musculus; test: Toxicity in CD-1 mouse assessed as eyelid atrophy of sebaceous gland up to 300 mg/kg, po; format: organism-based; parameters: dose 300 mg/kg, route oral; details: in vivo
[12] = Ratio of drug level in liver to plasma of rat at 10 mg/kg measured after 6 hrs; format: ADME, organism-based; parameters: dose 10 mg/kg; in short: as §1
[13] = tested on: Mus musculus; test: Toxicity in CD-1 mouse assessed as peri-orbital swelling up to 300 mg/kg, po; format: organism-based; parameters: dose 300 mg/kg, route oral; details: in vivo
[14] = tested on: Mus musculus; test: Toxicity in CD-1 mouse assessed as article related testes up to 300 mg/kg, po; format: organism-based, Testis; parameters: dose 300 mg/kg, route oral; details: in vivo
[15] = tested on: Mus musculus; test: Toxicity in CD-1 mouse assessed as swelling of the lips up to 300 mg/kg, po; format: organism-based; parameters: dose 300 mg/kg, route oral; details: in vivo
[16] = tested on: Mus musculus; test: Toxicity in CD-1 mouse assessed as meibomian gland (atrophy, squamous metaplasia) up to 300 mg/kg, po; format: organism-based; parameters: dose 300 mg/kg, route oral; details: in vivo
[17] = AUC (0 to 24 hrs) in CD-1 mouse at 300 mg/kg, po; format: ADME, organism-based; parameters: time < 24 hr, dose 300 mg/kg, route oral; details: plasma
In short: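 Male CD-1 mice received single daily oral gavage doses of 30, 100 or 300 mg/kg for 2 weeks. Plasma drug levels were determined on Day 13, and exposure was expressed as AUC(0–24 h).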

[18] = tested on: Mus musculus; test: Toxicity in mouse assessed as abnormalities in skin at 30 mg/kg; format: organism-based; parameters: dose 30 mg/kg; details: in vivo
[19] = tested on: Mus musculus; test: Toxicity in mouse assessed as abnormalities in eyes at 30 mg/kg; format: organism-based; parameters: dose 30 mg/kg; details: in vivo
[20] = Plasma concentration in rat at 10 mg/kg measured after 6 hrs; format: ADME, organism-based; parameters: dose 10 mg/kg; in short: as §1
[21] = tested on: Mus musculus; test: Toxicity in CD-1 mouse assessed as eyes (corneal degeneration, inflammation) up to 300 mg/kg, po; format: organism-based, Cornea; parameters: dose 300 mg/kg, route oral; details: in vivo

## CC(=O)NCC(=O)N1CCC2(CC1)CCN(Cc1ccc(C)cc1)c1ccccc1O2
[1]
  IC50: 1100 nM

## CC(=O)NCC(=O)N1CCC2(CC1)CCN(CCc1ccccc1)c1ccccc1O2
[1]
  IC50: 1600 nM

## CC(=O)NCC(=O)N1CCC2(CC1)CCN(Cc1ccccc1C)c1ccccc1O2
[1]
  IC50: 1200 nM

## CC(C)(C)c1ccc(CC(=O)N2CCC3(CC2)CCN(CC#N)c2ccccc2O3)cc1
[1]
  IC50: 440 nM

## CC(=O)NCC(=O)N1CCC2(CC1)CCN(Cc1ccc(Cl)cc1)c1ccccc1O2
[1]
  IC50: > 10000 nM

## O=C(NCCC1CC1)c1ccc(N2CCC3(CC2)CCN(Cc2cccc(C(F)(F)F)c2)c2ccccc2O3)nc1
[1]
  IC50: 12 nM
[2]
  AUC: 23 ng·h/g
[3]
  concentration at 6 h: < 10 ng/g
[4]
  Cmax: 45 ng/g

## CC(=O)NCC(=O)N1CCC2(CC1)CCN(Cc1cccc(F)c1)c1ccccc1O2
[1]
  IC50: > 10000 nM

## CNC(=O)c1cccc(NC(=O)N2CCC(Oc3ccccc3Cl)CC2)c1
[5]
  Activity: Toxic
[6]
  Activity: Toxic
[7]
  concentration at 4 h: 1780 ng/mL
[1]
  IC50: < 4 nM
[8]
  Activity: Toxic
[2]
  AUC: 1435 ng·h/g
[3]
  concentration at 6 h: 529 ng/g
[9]
  Activity: Toxic
[10]
  Activity: Toxic
[11]
  Activity: Toxic
[12]
  Kp at 6 h: 8
[13]
  Activity: Toxic
[14]
  Activity: Non-toxic
[15]
  Activity: Toxic
[16]
  Activity: Toxic
[17]
  AUC(0-t) at 24 h: 216 µM·h
[4]
  Cmax: 599 ng/g
[18]
  Activity: Non-toxic
[19]
  Activity: Non-toxic
[20]
  concentration at 6 h: 66 ng/g
[21]
  Activity: Toxic

## CNC(=O)c1cnc(N2CCC3(CC2)CCN(Cc2cccc(C(F)(F)F)c2)c2ccccc2O3)s1
[1]
  IC50: 3 nM
[2]
  AUC: 0 ng·h/g

## CNC(=O)c1cnc(N2CCC3(CC2)CCN(Cc2ccc(C(C)(C)C)cc2)c2ccccc2O3)s1
[1]
  IC50: 4 nM

## CCc1ccccc1CN1CCC2(CCN(C(=O)CNC(C)=O)CC2)Oc2ccccc21
[1]
  IC50: 430 nM

## NC(=O)c1ccc(N2CCC3(CC2)CCN(Cc2cccc(C(F)(F)F)c2)c2ccccc2O3)nn1
[1]
  IC50: 10 nM

## COc1cccc(CN2CCC3(CCN(C(=O)CNC(C)=O)CC3)Oc3ccccc32)c1
[1]
  IC50: 1800 nM

## O=C(CO)Nc1ccc2ncn(Cc3ccc(Cl)c(Cl)c3)c(=O)c2c1
[1]
  IC50: 261 nM

## O=C(NCC(=O)N1CCC2(CC1)CCN(Cc1cccc(C(F)(F)F)c1)c1ccccc1O2)c1ccccc1
[1]
  IC50: 2600 nM

## CC(=O)NCC(=O)N1CCC2(CC1)CCN(CCc1ccc(C(C)C)cc1)c1ccccc1O2
[1]
  IC50: 42 nM
[2]
  AUC: 2608 ng·h/g
[3]
  concentration at 6 h: 1660 ng/g
[12]
  Kp at 6 h: 17
[4]
  Cmax: 875 ng/g
[20]
  concentration at 6 h: 100 ng/g

## CC(=O)NCC(=O)N1CCC2(CC1)CCN(CC(C)C)c1ccccc1O2
[1]
  IC50: > 10000 nM

## CCc1ccc(CN2CCC3(CCN(C(=O)CNC(C)=O)CC3)Oc3ccccc32)cc1
[1]
  IC50: 57 nM
[2]
  AUC: 1288 ng·h/g
[3]
  concentration at 6 h: < 100 ng/g
[4]
  Cmax: 579 ng/g
[20]
  concentration at 6 h: 19 ng/g

## O=C(O)c1ccc(N2CCC3(CC2)CCN(Cc2cccc(C(F)(F)F)c2)c2ccccc2O3)nn1
[1]
  IC50: 4700 nM

## CC(=O)NCC(=O)N1CCC2(CC1)CCN(Cc1ccccc1F)c1ccccc1O2
[1]
  IC50: > 10000 nM

## CC(=O)NCC(=O)N1CCC2(CC1)CCN(Cc1cccc(Cl)c1)c1ccccc1O2
[1]
  IC50: 830 nM

## NC(=O)c1cnc(N2CCC3(CC2)CCN(Cc2cccc(C(F)(F)F)c2)c2ccccc2O3)s1
[1]
  IC50: 3 nM
[2]
  AUC: 58 ng·h/g
[3]
  concentration at 6 h: < 10 ng/g
[4]
  Cmax: 45 ng/g
